# Screens deposited in PubChem by Columbia University Molecular Screening Center.
# INS promoter act – TRM-6 insulin promoter activation | TRM-6 cells, insulin promoter eGFP reporter, imaging; plate-scaled: unstimulated 0, stimulated control 100 | activation, % at 2 µM | hit rate 0.81% among 130,000;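 active = activation at 2 µM above a set limit, confirmed on inspection of the cell images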;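 note: share of cells whose green reporter signal exceeds an intensity cutoff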
#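 material = TRM-6 human fetal islet cells, insulin promoter–eGFP reporter | input = 1,000 TRM-6 cells seeded per well | benchmarks = stimulated versus unstimulated wells as plate controls | measured by = automated fluorescence imaging of paraformaldehyde-fixed, Hoechst-counterstained cells, green channel | schedule = compound exposure 48 h, 37 °C | reagent = tamoxifen at 0.75 µM added at seeding for reporter induction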
# Numbers stand for hits; i = inactive. This excerpt belongs to a sample that is enriched for hits.
SMILES,INS promoter act
Cc1ccc(/C=C/C(=O)Nc2ccc(S(=O)(=O)Nc3ncccn3)cc2)cc1,i
CCN1CCCC1CNC(=O)C(=O)NC(C)C (stereo unspecified),i
COc1ccc(OC)c(NS(=O)(=O)c2ccc(NC(=O)c3ccc(NS(C)(=O)=O)cc3)cc2)c1,i
COc1ccc(/C=N/Nc2nonc2N)cc1OC,i
Cc1ccc(N2C(=O)c3ccc(N)cc3C2=O)cc1C,i
COCCN(C(=O)C(C)C)c1nnc(-c2cccc(C)c2)s1,i
COc1ccc(N2CCN(C(CNC(=O)OCc3ccccc3)c3ccco3)CC2)cc1 (stereo unspecified),i
O=C(Nc1ccc2nc3n(c(=O)c2c1)CCCC3)c1cccc([N+](=O)[O-])c1,i
Cc1ccnc2nc(C(=O)OCC(=O)NCCc3ccccc3)nn12,i
CC1CCN(C(=O)CSCC(=O)Nc2nc(-c3cccs3)cs2)CC1,i
CCN(CC)C(=O)C(=O)c1cccn1-c1c(Cl)cccc1C#N,i
Fc1ccc(-c2csc(=S)[nH]2)cc1,279
O=C(CSc1nnc2ccccn12)NC(=O)Cc1ccccc1,i
Cc1cc(O)ccc1NC(=O)CCN1C(=O)c2ccc([N+](=O)[O-])cc2C1=O,i
CC(C)NC(=O)Cn1c(SCC(=O)c2ccc(F)cc2)nc2ccccc21,i
CCc1nnc(NC(=O)[C@@H](NC(=O)c2cccc(S(=O)(=O)N(CC)CC)c2)C(C)C)s1,i
COc1ccc(NC(=O)C(NC(=O)CC2NC(=O)NC2=O)c2ccccc2)cc1 (stereo unspecified),i
CN1C=CC2=C(C#N)C(N)C(C#N)(C#N)[C@H](c3ccccc3)[C@H]2C1 (stereo partly specified),300
O=C(CCc1ccccc1)NNC(=S)Nc1ccc(F)cc1,i
CC(C)(C)C(=O)NC(=S)NNC(=O)c1ccc(-c2ccccc2)cc1,i
COc1cccc2c1OCC/C2=N\NC(=O)COc1ccccc1C,i
COc1ccc(NC(=O)CCc2nc3ccccc3[nH]2)cc1,i
CCN(C(=O)COC(=O)c1cccnc1Nc1cccc(C(F)(F)F)c1)C1CCS(=O)(=O)C1 (stereo unspecified),i
Cc1ccccc1N1C(=O)CC2(CCCC2)CC1=O,i
COc1ccc(/C=N\NC(=O)c2cccc(Br)c2)c(OC)c1,i
SMILES,INS promoter act
COc1ccc(Cl)cc1NC(=O)c1ccccc1C,i
N#Cc1cccc(NC(=O)CSc2ccc3c4c(cccc24)C(=O)c2ccccc2-3)c1,233
N#CC1=C(N)C2=C(N3CCCCC3)CCCC2C1(C#N)C#N (stereo unspecified),i
CCOc1ccc(-n2c(SCC(N)=O)nc3c(c2=O)SCC3)cc1,i
COc1cccc(OC)c1C(=O)NNC(=O)c1cccc(COc2ccc3c(c2)CCC3)c1,i
O=C(CN1CCCCC1)Nc1ccc(S(=O)(=O)N2CCOCC2)cc1,i
COc1ccc(Cc2nnc(SCC(=O)c3ccc(OC)cc3)o2)cc1,i
COc1ccccc1NC(=O)CC1C(=O)NCCN1C(=O)Nc1ccccc1 (stereo unspecified),i
C=CCOc1c(Br)cc(CNn2nnnc2N)cc1OC,i
O=C(/C=C/c1ccccc1)NCCCNC(=O)/C=C/c1ccccc1,i
CCCCCCNS(=O)(=O)c1ccc(NC(=O)C2CCCO2)cc1 (stereo unspecified),i
CCc1ccc(C(=O)COC(=O)c2ccc(-c3nnc(-c4ccccc4)o3)cc2)cc1,i
COc1ccccc1CC(=O)Nc1cccc2c1CCCC2,i
Cc1nn(-c2ccccc2)c(Cl)c1/C=N/Nc1nc2ccccc2n1C,i
CCNCc1ccccc1OCc1ccccc1,i
OCCN(Cc1ccccc1)Cc1cccc(F)c1,81
Cc1ccc(NC(=O)c2oc3ccc(S(=O)(=O)N4CCC5(CC4)OCCO5)cc3c2C)cc1C,i
C=CCc1ccc(OCCCCN2CC(C)CC(C)C2)c(OC)c1 (stereo unspecified),i
O=c1ccn(-c2cccc(C(F)(F)F)c2)nc1-c1ccn(-c2ccccc2)n1,i
Cc1cc(C)c(NC(=O)Cc2ccc(-n3cccc3)cc2)c(C)c1,i
COc1ccc2occ(NC(C)=O)c2c1,i
O=C(Cc1ccccc1)Nc1ccc(CN2CCOCC2)cc1,i
Cc1ccc(CNC(=O)C2CCCN(S(=O)(=O)c3c(C)noc3C)C2)cc1 (stereo unspecified),i
CCOc1ccccc1NC(=O)c1ccc(F)c(S(=O)(=O)N2CCC3(CC2)OCCO3)c1,i
Cc1nn2c3c(cnc2c1-c1ccccc1)C(=O)CC(c1ccco1)C3 (stereo unspecified),136.4
SMILES,INS promoter act
CCOC(=O)C1(CC2CC2)CCN(Cc2ccc(OC)cc2F)CC1,i
COc1ccc(/C=N/NC(=O)CCNc2n[nH]c(=O)[nH]c2=O)c(OC)c1,i
COc1ccc(N2CCN(C(=O)CCNC(=O)c3ccccc3)CC2)cc1,i
CN(C)Cc1ccccc1Sc1ccc(Br)cc1,i
CCCCN(CCCC)S(=O)(=O)c1ccc(NC(=O)CN2CCOCC2)cc1,i
Nc1ccc2c(c1)C(=O)C(=O)c1ccccc1-2,239
CCn1ncc(Cl)c1C(=O)NC(=S)Nc1c(C)cc(C)cc1[N+](=O)[O-],292.9
COC(=O)C(NC(=O)CNS(=O)(=O)c1ccc(Br)cc1)c1ccccc1 (stereo unspecified),275
Cc1ccc2[nH]c(O)c(N=NC(=O)C(C)n3cnc4ccccc4c3=O)c2c1 (stereo unspecified),i
CN(C)S(=O)(=O)c1cccc(NC(=S)N(CCC#N)Cc2cccnc2)c1,453
CSc1ccccc1NC(=O)c1ccc(CN2CCOCC2)cc1,276
O=C(c1ccco1)N1CCN(S(=O)(=O)c2cccs2)CC1,i
CCOC(=O)C1(CC2CCCCO2)CCN(Cc2nc(C(C)C)cs2)CC1 (stereo unspecified),375.0
O=C(Nc1ncc(C(F)(F)F)cc1Cl)C1COc2ccccc2O1 (stereo unspecified),i
CCOC(=O)C1CCN(C(=O)N(CC)CC)CC1,253.5
O=c1oc2cc(O)ccc2cc1-c1nc2c(s1)CCc1ccccc1-2,733
CC(/C=C/c1ccccc1)=N\NC(=O)c1ccc(Br)cc1,388.9
Cc1cccc(C)c1N(CC(O)Cn1c2ccccc2c2ccccc21)S(C)(=O)=O (stereo unspecified),89
O=C1OC(N2CCN(C/C=C/c3ccccc3)CC2)c2ccccc21 (stereo unspecified),i
CC(c1ccccn1)N(CCN(C)C)C(=S)Nc1cccc(F)c1 (stereo unspecified),i
Cn1c(=S)n(/N=C/c2ccc3c(c2)OCO3)c2ccccc21,i
OCCN(Cc1ccccc1)CC1CCCCC1,i
COCCCN(C(=S)Nc1cccc(Cl)c1)C(C)c1ccncc1 (stereo unspecified),i
CCC(=O)N1CCc2cc(S(=O)(=O)NC(Cc3ccccc3)C(=O)NC3CCCCC3)ccc21 (stereo unspecified),317
CCOC(=O)C(C)Sc1nnc(NC(=O)c2ccc3c(c2)OCO3)s1 (stereo unspecified),i
SMILES,INS promoter act
COc1cc(C(=O)NCc2nnc(SCC(=O)Nc3ccc4c(c3)OCO4)o2)cc(OC)c1OC,i
O=C(Cn1nc(C(F)(F)F)c2c1CCC2)Nc1ccccc1C(F)(F)F,600
COC(=O)C1CC(O)CN1S(=O)(=O)c1cccs1 (stereo unspecified),i
CC1(C)NC(=O)N(CC(O)COc2ccccc2-c2ccccc2)C1=O (stereo unspecified),i
CCc1noc(C)c1C(=O)Nc1nc(-c2ccc(Cl)cc2Cl)cs1,i
Cc1cc2c(cc1C)NC(CC(=O)NCc1ccccc1)C(=O)N2 (stereo unspecified),i
O=C(CN1C(=O)S/C(=C/c2cccnc2)C1=O)N1CCOCC1,i
COc1ccc(Nc2nc(-c3cccs3)cs2)cc1,i
O=C(c1ccncc1)N(c1ccc2oc3c(c2c1)CCCC3)S(=O)(=O)c1ccc(F)cc1,i
COc1cc(OC)cc(-c2nnc(SCC(=O)N3CCOCC3)o2)c1,i
O=C(Nc1cccc2c1C(=O)NC2=O)c1ccc(N2C(=O)CCC2=O)cc1,i
Cc1ccc(NC(=S)N2CCN(Cc3ccccc3)CC2)c(C)c1,i
CCOC(=O)c1c(NC(=O)Cc2cccs2)sc(C(=O)NC2CCCC2)c1C,i
O=C(COC(=O)/C(=C/c1cccs1)c1cccs1)NC(c1ccccc1)c1ccccc1,i
O=C(OCCN1C(=O)c2cccc3c(N4CCOCC4)ccc(c23)C1=O)c1cc(Cl)cc(Cl)c1,204
